ChEMBL document CHEMBL3875172, “Evaluation of the anti-malarial activity and cytotoxicity of 2,4-diamino-pyrimidine-based kinase inhibitors” (Eur J Med Chem, 2016)

How the values were obtained:
[1] = test system: Plasmodium falciparum; assay: Antimalarial activity against multidrug-resistant Plasmodium falciparum K1 infected human erythrocytes assessed as reduction in parasite viability after 24 hrs by [3H]-hypoxanthine incorporation assay; assay type: functional
Summary of the method: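 K1 parasites cultured in RPMI-1640 with 25 mM HEPES, 25 mM NaHCO3, 10% […] human serum and erythrocytes at 37 C, 3% CO2. Early ring-stage culture (1% parasitemia, 1.5% Hct) was exposed to compounds in duplicate for 24 h, then [3H]hypoxanthine was added for a further 18-20 h. Incorporation was scintillation-counted, and IC50 (50% growth reduction) was taken from fitted curves. The vehicle was 0.5% DMSO.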

[2] = Cytotoxicity against African green monkey Vero cells at 10 uM after 4 days by fluorescence assay; assay type: toxicity, cell-based; conditions: chlorocebus sabaeus, 96 h
Summary of the method: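 GFP-expressing Vero cells (stably transfected with pEGFP-N1), maintained in MEM with 10% heat-inactivated FBS, L-glutamine, pyruvate and geneticin. Seeded at 3.3 × 10^4 cells/ml onto compound at […] (so in the source), then incubated 4 days at 37 °C, 5% CO2. Read by bottom fluorescence (ex 530/em 590 nm) as percent cytotoxicity. Ellipticine positive control; 0.5% DMSO negative control.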

[3] = Cytotoxicity against human A549 cells after 72 hrs by MTT assay; assay type: toxicity, cell-based
Summary of the method: (§1)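 Dose-response MTT assay in cells grown in DMEM with 10% FBS, penicillin and streptomycin at 37 °C, 5% CO2. Cells were precultured 16–18 h, then exposed to compound for 72 h. MTT was added for 3 h, formazan dissolved in DMSO, and absorbance read at 570 nm. Gefitinib positive control; 0.5% DMSO negative control.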

[4] = target: T1, Tyrosine-protein kinase JAK3 (Homo sapiens, UniProt P52333); assay: Inhibition of human JAK3 using poly (Glu:Tyr) as substrate
T1 sequence (P52333 whole entry): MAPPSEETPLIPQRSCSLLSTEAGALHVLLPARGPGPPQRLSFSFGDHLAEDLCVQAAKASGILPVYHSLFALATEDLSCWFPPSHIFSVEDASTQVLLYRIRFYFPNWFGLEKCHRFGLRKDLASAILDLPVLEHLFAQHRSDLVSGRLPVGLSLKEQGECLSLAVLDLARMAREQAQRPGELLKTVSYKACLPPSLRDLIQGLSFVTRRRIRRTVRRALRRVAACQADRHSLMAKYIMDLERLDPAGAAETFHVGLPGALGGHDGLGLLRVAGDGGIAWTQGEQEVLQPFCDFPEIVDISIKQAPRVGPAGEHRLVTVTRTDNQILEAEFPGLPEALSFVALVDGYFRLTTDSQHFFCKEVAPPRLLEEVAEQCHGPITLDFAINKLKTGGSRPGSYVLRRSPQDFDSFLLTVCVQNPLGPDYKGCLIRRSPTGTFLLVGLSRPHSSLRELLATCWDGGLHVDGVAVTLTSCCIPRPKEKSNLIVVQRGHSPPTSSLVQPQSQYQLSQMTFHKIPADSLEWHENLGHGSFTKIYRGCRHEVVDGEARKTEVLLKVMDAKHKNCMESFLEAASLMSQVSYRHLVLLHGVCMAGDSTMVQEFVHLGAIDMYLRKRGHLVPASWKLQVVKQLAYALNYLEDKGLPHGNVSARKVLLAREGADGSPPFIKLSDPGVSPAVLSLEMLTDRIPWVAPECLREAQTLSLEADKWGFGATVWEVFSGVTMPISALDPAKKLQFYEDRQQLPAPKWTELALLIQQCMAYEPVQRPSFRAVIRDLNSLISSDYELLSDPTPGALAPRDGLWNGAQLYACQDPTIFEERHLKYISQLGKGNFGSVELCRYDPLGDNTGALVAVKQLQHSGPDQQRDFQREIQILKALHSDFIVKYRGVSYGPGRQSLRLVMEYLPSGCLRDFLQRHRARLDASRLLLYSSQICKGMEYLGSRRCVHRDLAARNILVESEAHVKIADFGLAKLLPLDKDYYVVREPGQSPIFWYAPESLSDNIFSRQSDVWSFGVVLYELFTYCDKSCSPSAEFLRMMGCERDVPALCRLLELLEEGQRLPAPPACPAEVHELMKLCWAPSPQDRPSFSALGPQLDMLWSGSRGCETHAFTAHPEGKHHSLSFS
Summary of the method: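 Antibody Beacon tyrosine kinase fluorescence assay, run as for EGFR. Reaction held 3 ng JAK3 enzyme, 0.1 mg/ml poly(Glu:Tyr) and 0.1 mg/ml ATP.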

[5] = Cytotoxicity against African green monkey Vero cells after 72 hrs by MTT assay; assay type: toxicity, cell-based, Chlorocebus sabaeus; summary of the method: as §1
[6] = target: Epidermal growth factor receptor (Homo sapiens, UniProt P00533); assay: Inhibition of human EGFR using poly (Glu:Tyr) as substrate measured for 1.5 hrs by oregon green 488 dye-based fluorescence assay
[7] = target: Tyrosine-protein kinase JAK2 (Homo sapiens, UniProt O60674); assay: Inhibition of human JAK2 using poly (Glu:Tyr) as substrate
Summary of the method: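 Antibody Beacon tyrosine kinase fluorescence assay, run as for EGFR. Reaction held 10 ng JAK2 enzyme, 0.1 mg/ml poly(Glu:Tyr) and 0.1 mg/ml ATP.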

[8] = test system: Plasmodium falciparum; assay: Antimalarial activity against Plasmodium falciparum 3D7 by high throughput screening assay; assay type: functional
[9] = Cytotoxicity against human HepG2 cells at 10uM; assay type: toxicity, cell-based; conditions: hepg2, 10 µM

Sequence of Epidermal growth factor receptor (P00533 whole entry): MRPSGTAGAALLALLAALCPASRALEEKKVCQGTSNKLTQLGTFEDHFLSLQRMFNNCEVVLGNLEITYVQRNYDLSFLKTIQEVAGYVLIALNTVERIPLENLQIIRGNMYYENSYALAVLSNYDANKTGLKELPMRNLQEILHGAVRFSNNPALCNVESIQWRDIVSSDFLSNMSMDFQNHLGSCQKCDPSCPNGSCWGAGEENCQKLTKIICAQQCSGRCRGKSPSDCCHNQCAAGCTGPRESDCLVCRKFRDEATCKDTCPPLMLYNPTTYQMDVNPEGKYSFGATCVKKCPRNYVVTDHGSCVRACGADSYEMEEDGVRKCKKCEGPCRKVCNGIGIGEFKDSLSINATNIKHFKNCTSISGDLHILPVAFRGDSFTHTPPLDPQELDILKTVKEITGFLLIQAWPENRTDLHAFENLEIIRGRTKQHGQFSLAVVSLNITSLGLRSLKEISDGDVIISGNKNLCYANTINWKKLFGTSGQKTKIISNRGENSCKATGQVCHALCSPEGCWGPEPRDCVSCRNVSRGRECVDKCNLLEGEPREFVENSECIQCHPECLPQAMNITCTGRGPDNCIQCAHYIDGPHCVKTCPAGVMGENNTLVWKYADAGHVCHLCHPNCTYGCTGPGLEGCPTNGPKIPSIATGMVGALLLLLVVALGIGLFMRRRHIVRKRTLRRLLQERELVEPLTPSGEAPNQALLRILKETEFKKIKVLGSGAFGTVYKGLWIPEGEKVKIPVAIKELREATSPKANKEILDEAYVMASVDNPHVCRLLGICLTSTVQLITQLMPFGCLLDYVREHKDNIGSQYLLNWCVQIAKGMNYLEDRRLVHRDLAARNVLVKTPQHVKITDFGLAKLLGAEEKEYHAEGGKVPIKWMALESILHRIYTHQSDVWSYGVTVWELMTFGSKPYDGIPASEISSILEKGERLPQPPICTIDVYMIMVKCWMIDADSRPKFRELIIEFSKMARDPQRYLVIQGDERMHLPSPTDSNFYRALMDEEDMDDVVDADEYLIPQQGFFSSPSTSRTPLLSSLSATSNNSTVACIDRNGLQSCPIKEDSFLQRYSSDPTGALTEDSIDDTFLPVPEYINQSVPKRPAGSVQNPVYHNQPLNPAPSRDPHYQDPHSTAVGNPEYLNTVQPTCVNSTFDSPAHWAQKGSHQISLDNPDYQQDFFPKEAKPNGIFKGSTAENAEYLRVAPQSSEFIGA
Sequence of Tyrosine-protein kinase JAK2 (O60674 whole entry): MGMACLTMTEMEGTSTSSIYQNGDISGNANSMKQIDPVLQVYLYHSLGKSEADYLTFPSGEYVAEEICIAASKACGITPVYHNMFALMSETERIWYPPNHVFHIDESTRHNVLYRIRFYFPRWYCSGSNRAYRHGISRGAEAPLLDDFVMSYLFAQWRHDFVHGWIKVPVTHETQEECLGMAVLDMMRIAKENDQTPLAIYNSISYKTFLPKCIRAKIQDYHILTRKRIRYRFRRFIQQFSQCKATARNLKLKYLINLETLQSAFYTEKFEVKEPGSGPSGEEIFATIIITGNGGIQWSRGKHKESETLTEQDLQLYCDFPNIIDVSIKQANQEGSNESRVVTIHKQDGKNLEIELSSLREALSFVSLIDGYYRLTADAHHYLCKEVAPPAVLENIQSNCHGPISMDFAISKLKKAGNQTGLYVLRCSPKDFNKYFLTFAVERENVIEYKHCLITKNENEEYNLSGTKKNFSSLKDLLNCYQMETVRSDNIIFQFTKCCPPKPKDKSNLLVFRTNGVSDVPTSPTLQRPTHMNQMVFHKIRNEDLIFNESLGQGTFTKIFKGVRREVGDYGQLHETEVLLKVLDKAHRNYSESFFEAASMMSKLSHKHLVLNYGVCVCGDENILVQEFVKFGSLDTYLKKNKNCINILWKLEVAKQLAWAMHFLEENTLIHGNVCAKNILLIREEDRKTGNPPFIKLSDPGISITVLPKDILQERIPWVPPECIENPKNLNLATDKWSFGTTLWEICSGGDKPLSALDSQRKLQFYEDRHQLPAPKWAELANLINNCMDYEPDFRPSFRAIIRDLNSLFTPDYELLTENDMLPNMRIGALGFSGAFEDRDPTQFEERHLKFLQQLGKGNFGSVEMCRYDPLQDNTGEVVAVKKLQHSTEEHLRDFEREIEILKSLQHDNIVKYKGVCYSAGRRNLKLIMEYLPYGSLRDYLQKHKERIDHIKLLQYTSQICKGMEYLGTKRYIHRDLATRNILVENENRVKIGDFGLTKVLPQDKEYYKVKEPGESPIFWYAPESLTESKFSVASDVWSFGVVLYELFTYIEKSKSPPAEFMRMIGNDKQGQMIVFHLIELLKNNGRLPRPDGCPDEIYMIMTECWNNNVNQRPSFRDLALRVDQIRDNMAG

With `CN1CCN(c2ccc(Nc3nccc(Nc4cccc(S(N)(=O)=O)c4)n3)cc2)CC1` the IC50 [1] was 7.25 µM and the Activity [2] was 80%.
Work on `Cc1cccc(Nc2ncc(C#N)c(Nc3cccc(C)c3)n2)c1` yielded an Activity [2] of 40%.
With `Cc1cc(Nc2ncc(C#N)c(Nc3cccc(S(N)(=O)=O)c3)n2)ccc1N1CCN(C)CC1` the IC50 [1] was 5.56 µM and the Activity [2] was 94%.
`Cc1cccc(Nc2ccnc(Nc3ccc(N4CCOCC4)cc3)n2)c1` showed an Activity [2] of 74%.
Compound `Cc1cccc(Nc2ccnc(Nc3ccc(N4CCN(C)CC4)c(C)c3)n2)c1` has an IC50 [1] of 0.647 µM, an EC50 at 72 h [3] of 3.5 µM and an IC50 [4] of 1.8 µM. The Activity [2] was 94%, the EC50 at 72 h [5] was 2 µM and the IC50 [6] was greater than 150 µM. The IC50 [7] was 0.05 µM.
Work on `Cc1cccc(Nc2ccnc(Nc3cccc(C)c3)n2)c1` yielded an Activity [2] of 94%.
Work on `c1cc(Nc2ccc(N3CCOCC3)cc2)nc(Nc2ccc(N3CCOCC3)cc2)n1` yielded an Activity [2] of 25%.
`Cc1cccc(Nc2ccnc(Nc3ccc(N4CCN(C)CC4)cc3)n2)c1` showed an IC50 [1] of 0.431 µM, an EC50 at 72 h [3] of 7.1 µM and an IC50 [4] of 2.1 µM. For the same compound, the Activity [2] was 94%, the EC50 at 72 h [5] was 1 µM and the IC50 [6] was 11 µM. The IC50 [7] was 0.14 µM.
With `O[C@@H](c1cc(C(F)(F)F)nc2c(C(F)(F)F)cccc12)[C@H]1CCCCN1` [(S,R)-MEFLOQUINE] the IC50 [1] was 0.07 µM.
Work on `NC(=O)c1ccccc1Nc1ccnc(Nc2ccc(N3CCOCC3)cc2)n1` yielded an IC50 [1] of 4.39 µM and an Activity [2] of 68%.
In the case of `Cc1cc(Nc2ncc(C#N)c(Nc3cccc(S(=O)(=O)NC(C)(C)C)c3)n2)ccc1N1CCN(C)CC1`, the IC50 [1] is reported as 4.56 µM, the EC50 at 72 h [3] is reported as greater than 100 µM and the IC50 [4] is reported as greater than 100 µM. For the same compound, the Activity [2] was 31%, the EC50 at 72 h [5] was 45.4 µM and the IC50 [6] was greater than 150 µM. For the same compound, the IC50 [7] was greater than 100 µM.
Work on `Cc1cc(Nc2nc(Nc3cccc(S(N)(=O)=O)c3)ncc2C#N)ccc1N1CCN(C)CC1` yielded an Activity [2] of 33%.
`Cc1cc(Nc2ncc(C#N)c(Nc3ccccc3C(N)=O)n2)ccc1N1CCN(C)CC1` gave an IC50 [8] of 0.009 µM, an IC50 [1] of 3.93 µM and an Activity [2] of 94%. It also gave an Activity [9] of 99%.
For `Cc1cc(Nc2nccc(Nc3cccc(S(N)(=O)=O)c3)n2)ccc1N1CCN(C)CC1`, the IC50 [1] was 3.86 µM, the EC50 at 72 h [3] was 4.2 µM and the IC50 [4] was 4.1 µM. For the same compound, the Activity [2] was 66%, the EC50 at 72 h [5] was greater than 100 µM and the IC50 [6] was greater than 150 µM. The IC50 [7] was 0.126 µM.
With `Cc1cc(Nc2nccc(Nc3ccccc3C(N)=O)n2)ccc1N1CCN(C)CC1` the IC50 [1] was 1.06 µM and the Activity [2] was 92%.
With `Cc1cccc(Nc2ncc(C(N)=O)c(Nc3cccc(C)c3)n2)c1` the Activity [2] was 96%.
For `CCN(CC)CCCC(C)Nc1ccnc2cc(Cl)ccc12` (stereo not drawn) [CHLOROQUINE], the Activity [2] was 45%.
`COc1cnc(Nc2ccc(N3CCN(C)CC3)c(C)c2)nc1Nc1cccc(S(N)(=O)=O)c1` gave an IC50 [1] of 5.26 µM and an Activity [2] of 88%.
`C[C@H]1[C@@H](O)O[C@@H]2O[C@@]3(C)CC[C@H]4[C@H](C)CC[C@@H]1[C@@]24OO3` [ARTENIMOL] showed an IC50 [1] of 0.00254 µM.
`Cc1cc(Nc2ncc(C#N)c(Nc3cccc(S(C)(=O)=O)c3)n2)ccc1N1CCN(C)CC1` gave an IC50 [1] of 4.72 µM and an Activity [2] of 92%.
With `CNC(=O)c1cnc(Nc2ccc(N3CCOCC3)cc2)nc1Nc1cccc(OC(C)C)c1` the IC50 [8] was 0.759 µM and the Activity [9] was 19%.
`NS(=O)(=O)c1cccc(Nc2ccnc(Nc3ccc(N4CCOCC4)cc3)n2)c1` gave an IC50 [1] of 8.97 µM, an EC50 at 72 h [3] of 9.4 µM and an IC50 [4] of 7.1 µM. For the same compound, the Activity [2] was 35%, the EC50 at 72 h [5] was 37 µM and the IC50 [6] was greater than 100 µM. The IC50 [7] was 0.129 µM.
Work on `CNC(=O)c1cnc(Nc2ccc(N3CCN(C)CC3)cc2)nc1Nc1cccc([N+](=O)[O-])c1` yielded an IC50 [8] of 0.138 µM and an Activity [9] of 16%.
For `CN1CCN(c2ccc(Nc3ncc(C#N)c(Nc4ccccc4C(N)=O)n3)cc2)CC1`, the IC50 [8] was 0.04 µM and the Activity [9] was 43%.
Compound `CN1CCN(c2ccc(Nc3nccc(Nc4ccccc4C(N)=O)n3)cc2)CC1` has an IC50 [1] of 1.5 µM and an Activity [2] of 91%.
